Assay results as given in ChEMBL document CHEMBL6177935, “Design and synthesis of novel multi-target tetrabromophthalimides as CBS and Topo-II inhibitors and DNA intercalators” (RSC Med Chem, 2024).
Converted amounts (≈) assume the structure as drawn. The source made the active and inactive calls. The rule behind the calls is not given here.

Legend:
Caco-2 = test: Growth inhibition of human Caco-2 cells at 100 ug/ml measured after 48 hrs by SRB assay relative to control; format: functional; details: dose 100.0 µg/ml, pooled result: one value given for 15 cell lines, strains, targets or settings
Outline: (§1)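 SRB screen on fifteen human cancer lines. Cells seeded at 3×10^3 per well and left 24 h to attach. A single concentration of 100 µg/mL was tested in triplicate wells for 48 h, with 1% v/v DMSO as vehicle control. Cells fixed in 20% TCA, stained with 0.4% SRB and read at 570 nm. Survival fraction = OD treated/OD control.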

DNA topoisomerase 2-beta [1] = target: T1, DNA topoisomerase 2-beta (Homo sapiens, UniProt Q02880); test: Inhibition of human topoisomerase IIB by sandwich ELISA
A-431 [2] = test: Growth inhibition of human A-431 cells at 100 ug/ml measured after 48 hrs by SRB assay relative to control; format: functional; details: dose 100.0 µg/ml, pooled result: one value given for 15 cell lines, strains, targets or settings; outline: as §1
Tubulin = test: Inhibition of [3H]-colchicine binding to biotinylated-tubulin (unknown origin) measured after 45 mins by scintillation counting analysis; format: protein-complex assay, Homo sapiens
Outline: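 Scintillation proximity assay run at 37 °C. Incubated 45 min at 37 °C, then the plate was read and percent inhibition calculated from raw counts.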

NCI-H1299 = test: Growth inhibition of human NCI-H1299 cells at 100 ug/ml measured after 48 hrs by SRB assay relative to control; format: functional; details: dose 100.0 µg/ml, pooled result: one value given for 15 cell lines, strains, targets or settings; outline: as §1
HNO 97 cell line = test: Growth inhibition of human HNO 97 cells at 100 ug/ml measured after 48 hrs by SRB assay relative to control; format: functional; details: dose 100.0 µg/ml, pooled result: one value given for 15 cell lines, strains, targets or settings; outline: as §1
DNA topoisomerase 2-beta [3] = target: T1, DNA topoisomerase 2-beta; test: Inhibition of human topoisomerase IIB-mediated DNA fragmentation
HeLa [4] = test: Growth inhibition of human HeLa cells at 100 ug/ml measured after 48 hrs by SRB assay relative to control; format: functional; details: dose 100.0 µg/ml, pooled result: one value given for 15 cell lines, strains, targets or settings; outline: as §1
HN = test: Growth inhibition of human HN cells at 100 ug/ml measured after 48 hrs by SRB assay relative to control; format: functional; details: dose 100.0 µg/ml, pooled result: one value given for 15 cell lines, strains, targets or settings; outline: as §1
MDA-MB-468 [5] = test: Growth inhibition of human MDA-MB-468 cells at 100 ug/ml measured after 48 hrs by SRB assay relative to control; format: functional; details: dose 100.0 µg/ml, pooled result: one value given for 15 cell lines, strains, targets or settings; outline: as §1
HepG2 = test: Growth inhibition of human HepG2 cells at 100 ug/ml measured after 48 hrs by SRB assay relative to control; format: functional; details: dose 100.0 µg/ml, pooled result: one value given for 15 cell lines, strains, targets or settings; outline: as §1
MCF7 = test: Growth inhibition of human MCF7 cells at 100 ug/ml measured after 48 hrs by SRB assay relative to control; format: functional; details: dose 100.0 µg/ml, pooled result: one value given for 15 cell lines, strains, targets or settings; outline: as §1
FaDu [6] = test: Growth inhibition of human FaDu cells at 100 ug/ml measured after 48 hrs by SRB assay relative to control; format: functional; details: dose 100.0 µg/ml, pooled result: one value given for 15 cell lines, strains, targets or settings; outline: as §1
HEp-2 = test: Growth inhibition of human HEp-2 cells at 100 ug/ml measured after 48 hrs by SRB assay relative to control; format: functional; details: dose 100.0 µg/ml, pooled result: one value given for 15 cell lines, strains, targets or settings; outline: as §1
A-375 = test: Growth inhibition of human A-375 cells at 100 ug/ml measured after 48 hrs by SRB assay relative to control; format: functional; details: dose 100.0 µg/ml, pooled result: one value given for 15 cell lines, strains, targets or settings; outline: as §1
A549 = test: Growth inhibition of human A549 cells at 100 ug/ml measured after 48 hrs by SRB assay relative to control; format: functional; details: dose 100.0 µg/ml, pooled result: one value given for 15 cell lines, strains, targets or settings; outline: as §1
PC-3 [7] = test: Growth inhibition of human PC-3 cells at 100 ug/ml measured after 48 hrs by SRB assay relative to control; format: functional; details: dose 100.0 µg/ml, pooled result: one value given for 15 cell lines, strains, targets or settings; outline: as §1
HCT-116 = test: Growth inhibition of human HCT-116 cells at 100 ug/ml measured after 48 hrs by SRB assay relative to control; format: functional; details: dose 100.0 µg/ml, pooled result: one value given for 15 cell lines, strains, targets or settings; outline: as §1
MDA-MB-468 [8] = test: Cell cycle analysis in human MDA-MB-468 cells assessed as accumulation of cells at G0-G1 phase at 3.1 uM measured after 48 hrs by propidium iodide staining based flow cytometry (reference value: 84.43%); format: functional
Outline: (§2)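 MDA-MB-468 cells, 2 x 10^5 per well in medium with 10% FBS, grown 24 h at 37 °C, 5% CO₂. Then exposed to 3.1 μM in 1% v/v DMSO for 48 h, washed in cold PBS and fixed in ice-cold 70% ethanol. Stained with PI for 15 min at 37 °C and read by flow cytometry.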

MDA-MB-468 [9] = test: Cell cycle analysis in human MDA-MB-468 cells assessed as accumulation of cells at S phase at 3.1 uM measured after 48 hrs by propidium iodide staining based flow cytometry (reference value: 15.3%); format: functional; outline: as §2
MDA-MB-468 [10] = test: Induction of apoptosis in human MDA-MB-468 cells assessed as down regulation of MMP2 expression measured after 1 hr by ELISA relative to control; format: functional
Outline: (§3)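 Sandwich ELISA with wells precoated with capture antibody. Samples and standards (7-point curve) incubated 1 h at 37 °C, then biotin detection antibody 1 h at 37 °C, then avidin-HRP 30 min at 37 °C, with washes between steps. TMB added for 10-20 min at 37 °C in the dark, stopped with sulphuric acid and read at 450 nm. Duplicate readings averaged and zero standard subtracted.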

MDA-MB-468 [11] = test: Induction of apoptosis in human MDA-MB-468 cells assessed as down regulation of MMP9 expression measured after 1 hr by ELISA relative to control; format: functional; outline: as §3
FaDu [12] = test: Growth inhibition of human FaDu cells measured after 48 hrs by SRB assay; format: functional, cell-based
Outline: (§4)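 SRB assay. Cells seeded at 3×10^3 per well and attached 24 h, then exposed for 48 h to 12.5, 25, 50 and 62.5 µg/mL in triplicate wells, with 1% v/v DMSO vehicle. Cells fixed in 20% TCA, stained with 0.4% SRB and read at 570 nm. Survival fraction = OD treated/OD control, and IC50 taken from a sigmoidal dose-response fit.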

MDA-MB-468 [13] = test: Induction of apoptosis in human MDA-MB-468 cells assessed as upregulation of caspase-3 expression measured after 1 hr by ELISA relative to control; format: functional; outline: as §3
MDA-MB-468 [14] = test: Cell cycle analysis in human MDA-MB-468 cells assessed as accumulation of cells at G2-M phase at 3.1 uM measured after 48 hrs by propidium iodide staining based flow cytometry (reference value: 0.27%); format: functional; outline: as §2
MDA-MB-468 [15] = test: Induction of apoptosis in human MDA-MB-468 cells assessed as upregulation of caspase-7 expression measured after 1 hr by ELISA relative to control; format: functional; outline: as §3
MDA-MB-468 [16] = test: Induction of apoptosis in human MDA-MB-468 cells assessed as upregulation of p53 expression measured after 1 hr by ELISA relative to control; format: functional; outline: as §3
PC-3 [17] = test: Growth inhibition of human PC-3 cells measured after 48 hrs by SRB assay; format: functional, cell-based; outline: as §4
HeLa [18] = test: Growth inhibition of human HeLa cells measured after 48 hrs by SRB assay; format: functional, cell-based; outline: as §4
A-431 [19] = test: Growth inhibition of human A-431 cells measured after 48 hrs by SRB assay; format: functional, cell-based; outline: as §4
MDA-MB-468 [20] = test: Induction of apoptosis in human MDA-MB-468 cells assessed as upregulation of caspase-9 expression measured after 1 hr by ELISA relative to control; format: functional; outline: as §3
MDA-MB-468 [21] = test: Growth inhibition of human MDA-MB-468 cells measured after 48 hrs by SRB assay; format: functional, cell-based; details: MDA-MB-468, 48 h; outline: as §4
MDA-MB-468 [22] = test: Induction of apoptosis in human MDA-MB-468 cells assessed as upregulation of Bax expression measured after 1 hr by ELISA relative to control; format: functional; outline: as §3
MDA-MB-468 [23] = test: Induction of apoptosis in human MDA-MB-468 cells assessed as upregulation of caspase-8 expression measured after 1 hr by ELISA relative to control; format: functional; outline: as §3
MDA-MB-468 [24] = test: Induction of apoptosis in human MDA-MB-468 cells assessed as down regulation of BCL-2 expression measured after 1 hr by ELISA relative to control; format: functional; outline: as §3

T1 sequence (Q02880 whole entry): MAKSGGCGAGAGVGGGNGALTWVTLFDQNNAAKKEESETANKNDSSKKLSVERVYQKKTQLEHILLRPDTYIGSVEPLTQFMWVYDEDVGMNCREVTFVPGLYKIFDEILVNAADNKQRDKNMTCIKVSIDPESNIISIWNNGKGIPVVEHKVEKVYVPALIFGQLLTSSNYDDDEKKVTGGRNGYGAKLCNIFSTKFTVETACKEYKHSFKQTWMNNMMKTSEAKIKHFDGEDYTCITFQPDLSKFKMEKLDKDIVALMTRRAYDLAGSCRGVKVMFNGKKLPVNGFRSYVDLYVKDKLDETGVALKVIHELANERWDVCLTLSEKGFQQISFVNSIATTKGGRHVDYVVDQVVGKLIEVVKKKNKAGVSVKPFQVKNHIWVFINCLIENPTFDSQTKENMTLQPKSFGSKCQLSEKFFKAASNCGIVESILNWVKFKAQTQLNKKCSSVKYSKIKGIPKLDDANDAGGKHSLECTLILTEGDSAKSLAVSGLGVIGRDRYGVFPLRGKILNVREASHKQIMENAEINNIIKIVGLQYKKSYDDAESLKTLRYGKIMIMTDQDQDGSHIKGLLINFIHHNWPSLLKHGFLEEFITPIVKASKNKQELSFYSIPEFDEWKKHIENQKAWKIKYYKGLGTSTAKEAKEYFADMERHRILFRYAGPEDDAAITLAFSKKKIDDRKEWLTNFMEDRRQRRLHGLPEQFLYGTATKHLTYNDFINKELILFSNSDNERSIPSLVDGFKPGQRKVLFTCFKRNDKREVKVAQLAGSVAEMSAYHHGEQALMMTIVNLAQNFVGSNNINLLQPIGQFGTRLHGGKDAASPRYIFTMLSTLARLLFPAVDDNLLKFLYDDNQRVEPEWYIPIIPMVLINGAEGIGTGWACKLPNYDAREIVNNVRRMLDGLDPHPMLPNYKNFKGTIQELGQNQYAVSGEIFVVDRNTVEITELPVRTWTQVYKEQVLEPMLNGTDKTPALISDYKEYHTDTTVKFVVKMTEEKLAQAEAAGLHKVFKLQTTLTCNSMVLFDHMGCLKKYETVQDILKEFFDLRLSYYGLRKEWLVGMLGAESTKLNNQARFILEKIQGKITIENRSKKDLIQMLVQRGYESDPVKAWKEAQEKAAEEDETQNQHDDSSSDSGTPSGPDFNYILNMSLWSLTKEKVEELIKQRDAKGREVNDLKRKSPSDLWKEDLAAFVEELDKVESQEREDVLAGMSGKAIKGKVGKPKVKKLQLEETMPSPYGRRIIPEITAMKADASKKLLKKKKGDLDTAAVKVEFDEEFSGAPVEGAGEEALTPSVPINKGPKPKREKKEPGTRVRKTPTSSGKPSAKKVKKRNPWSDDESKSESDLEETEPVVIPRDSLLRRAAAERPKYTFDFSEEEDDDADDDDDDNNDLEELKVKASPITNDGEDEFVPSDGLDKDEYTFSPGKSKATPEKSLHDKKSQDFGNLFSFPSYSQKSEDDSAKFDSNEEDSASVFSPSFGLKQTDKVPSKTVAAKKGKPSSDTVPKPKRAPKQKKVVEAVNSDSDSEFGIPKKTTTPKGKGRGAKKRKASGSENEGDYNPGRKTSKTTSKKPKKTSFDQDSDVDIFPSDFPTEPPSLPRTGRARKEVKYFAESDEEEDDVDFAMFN

Structure (SMILES) | growth inhibition (GI) (Caco-2) | growth inhibition (GI) (A-431 [2]) | IC50 (Tubulin) [µM] | growth inhibition (GI) (NCI-H1299) | growth inhibition (GI) (HNO 97 cell line) | inhibition (DNA topoisomerase 2-beta [3]) | growth inhibition (GI) (HeLa [4]) | growth inhibition (GI) (HN) | growth inhibition (GI) (MDA-MB-468 [5]) | growth inhibition (GI) (HepG2) | growth inhibition (GI) (MCF7) | growth inhibition (GI) (FaDu [6]) | growth inhibition (GI) (HEp-2) | growth inhibition (GI) (A-375) | growth inhibition (GI) (A549) | growth inhibition (GI) (PC-3 [7]) | growth inhibition (GI) (HCT-116) | further results
CC(=O)n1c(-c2ccc(N3C(=O)c4c(Br)c(Br)c(Br)c(Br)c4C3=O)cc2)nc2ccccc21 | Active | Active | 6.94 | Active | Active | Active | Active | Active | Active | Active | Active | Active | Active | Active | Active | Active | Active | inhibition (DNA topoisomerase 2-beta [1]): Active
Cc1nnc(S)n(N2C(=O)c3c(Br)c(Br)c(Br)c(Br)c3C2=O)c1=O | Active | Active | 3.18 | Active | Active | Active | Active | Active | Active | Active | Active | Active | Active | Active | Active | Active | Active | Activity (MDA-MB-468 [8]): 88.67%; Activity (MDA-MB-468 [9]): 9.04%; IC50 (DNA topoisomerase 2-beta [1]): 26.1 µM; fold change (FC) (MDA-MB-468 [10]): 1.9; fold change (FC) (MDA-MB-468 [11]): 2.29; growth inhibition (GI) (FaDu [12]): Active; fold change (FC) (MDA-MB-468 [13]): 3.42; Activity (MDA-MB-468 [14]): 2.29%; fold change (FC) (MDA-MB-468 [15]): 2.44; fold change (FC) (MDA-MB-468 [16]): 3.61; growth inhibition (GI) (PC-3 [17]): Active; growth inhibition (GI) (HeLa [18]): Active; growth inhibition (GI) (A-431 [19]): Active; fold change (FC) (MDA-MB-468 [20]): 3.72; IC50 (MDA-MB-468 [21]): 6.7 µg/mL (≈ 11.1 µM); fold change (FC) (MDA-MB-468 [22]): 2.44; fold change (FC) (MDA-MB-468 [23]): 2.33; fold change (FC) (MDA-MB-468 [24]): 1.81
